The test system of assay [1] is CEM-SS. Description: Inhibitory activity against the HIV-1-induced cytopathic effect in CEM-SS cell line. In kind it is functional, cell-based. To be noted: Homo sapiens. An outline of the steps: (§1)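 XTT cytoprotection assay. CEM-SS cells were seeded at 5×10^3 per well and infected at a multiplicity that gave complete killing of virus control wells by day 6. Isolates were pretitered to equivalent infection. Serial half-log dilutions of compound were tested in triplicate. After 6 days at 37 °C, XTT (1 mg/mL) with phenazine methosulfate (6.12 µg/mL) was added for 4 h and read at 450 nm. Concentrations in µM were based on estimated number-average molecular weights.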
(In general: Cytopathic effects are the visible damage that an infection or toxin causes in cultured cells.)

Assay [2] has as its system CEM-SS. Description: Inhibitory activity against the cytopathic effect of HIV-2 G910-6(AZT-res) strain in CEM-SS cells. In kind it is functional, cell-based. To be noted: Homo sapiens. Put shortly: as §1
In assay [3] the test system is CEM-SS. Description: Inhibitory activity against the cytopathic effect of HIV-1 RFstrain in CEM-SS cells. The format is functional, cell-based. To be noted: Homo sapiens. An outline of the steps: as §1
Assay [4] relates to CEM-SS. Put plainly: Inhibitory activity against the cytopathic effect of HIV-1 LAV strain in CEM-SS cells. In kind it is functional, cell-based. As to conditions: Homo sapiens. An outline of the steps: as §1
Assay [5] deals with CEM-SS. Put plainly: Inhibitory activity against the cytopathic effect of HIV-2 ROD strain in CEM-SS cells. The format is functional, cell-based. To be noted: Homo sapiens. An outline of the steps: as §1
The subject of assay [6] is MT2. Put plainly: Inhibitory activity against the HIV-1-induced cytopathic effect in MT-2 cell line. The format is functional, cell-based. As to conditions: Homo sapiens.
Assay [7] deals with CEM-SS. Put plainly: Inhibitory activity against the cytopathic effect of HIV-2 A17 (pyridinone-res) strain in CEM-SS cells. In kind it is functional, cell-based. To be noted: Homo sapiens. An outline of the steps:
as §1

Assay [8] deals with CEM-SS. Description: Inhibitory activity against the cytopathic effect of HIV-2 MS strain in CEM-SS cells. In kind it is functional, cell-based. To be noted: Homo sapiens. Put shortly:
as §1

The species entered for assay [9] is Homo sapiens. Put plainly: Inhibitory activity against the HIV-1-induced cytopathic effect in Macrophage. The format is functional, organism-based. An outline of the steps: (§2)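 Fresh human peripheral blood lymphocytes and macrophages were isolated by Ficoll-Hypaque centrifugation. They were infected with clinical HIV-1 isolates cultured from patient peripheral blood lymphocytes, then treated with the polymers. Inhibition of HIV replication was reported as IC50.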

Assay [10] is filed under the species Homo sapiens. Description: Inhibitory activity against the HIV-1-induced cytopathic effect in human peripheral blood lymphocytes. The format is functional, organism-based. Put shortly: as §2
Assay [11] concerns CEM-SS. Description: Inhibitory activity against the cytopathic effect of HIV-1 IIIB strain in CEM-SS cells. The format is functional, cell-based. To be noted: Homo sapiens. An outline of the steps:
as §1

Assay [12] is filed under the species Homo sapiens. Put plainly: Inhibitory activity against the HIV-1-induced cytopathic effect in fresh human peripheral blood lymphocytes. In kind it is functional, organism-based. An outline of the steps: as §2

A word on the IC50: it is the concentration at which inhibition is half-maximal. A higher IC50 goes with weaker potency in that assay. `Cn1c(N)nc2c(ncn2[C@@H]2O[C@H](CO)[C@@H](OP(=O)(O)O)[C@H]2O)c1=S`: the IC50 in [1] came out at 10 nM; in assay [2], 20 nM; in assay [3], 50 nM; in assay [4] it was 30 nM; in assay [5], 30 nM; in [6] it was 160 nM. Further, the 50% inhibitory concentration (IC50) is 80 nM in assay [7]; 30 nM in assay [8]; 2 nM in assay [9]; 30 nM in assay [10]; 10 nM in assay [11].
As for `Cn1cnc2c(ncn2C2O[C@H](COP(=O)(O)O)[C@@H](O)[C@H]2O)c1=S` (stereo partly drawn), the IC50 was 80 nM in assay [1]; 100 nM in assay [2]; 170 nM in assay [3]; 40 nM in assay [4]; 250 nM in assay [5]; 800 nM in assay [6]. Besides, the IC50 in assay [7] is 600 nM; in assay [8] it was 140 nM; in [9], 150 nM; in assay [12], 30 nM; in assay [11], 80 nM.
Consider `Cc1cn([C@H]2C[C@H](N=[N+]=[N-])[C@@H](CO)O2)c(=O)[nH]c1=O` [ZIDOVUDINE], for which the IC50 was 2 nM in [1]; over 1000 nM in [2]; 30 nM in assay [3]; 4 nM in assay [4]; 5 nM in assay [5]; 6 nM in assay [6]. Also, the IC50 is 5 nM in assay [7]; 30 nM in [8]; 400 nM in assay [9]; 20 nM in [12]; 2 nM in assay [11].

For the origin of these results see ChEMBL document CHEMBL1128517, “Unusual single-stranded polyribonucleotides as potent anti-HIV agents” (J Med Chem, 1995).
